# Assay outcomes as filed in PubChem BioAssay.
# The list is not random: actives were taken first. Their share in the collection is about 1.9%.
# Scp-1 inhibitor: Scp-1 (human) phosphatase inhibition | Q9GZU7 | Recombinant Scp1, phosphopeptide, malachite green phosphate absorbance | inhibition, % at 20 µM | actives 0.88% (n = 340,000);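 active means inhibition above about 50% at 20 µM, limit read from the data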;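 further: plate controls were DMSO wells with enzyme for no effect and wells lacking enzyme for full effect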
# Target sequence (Q9GZU7 76-261 limits assumed): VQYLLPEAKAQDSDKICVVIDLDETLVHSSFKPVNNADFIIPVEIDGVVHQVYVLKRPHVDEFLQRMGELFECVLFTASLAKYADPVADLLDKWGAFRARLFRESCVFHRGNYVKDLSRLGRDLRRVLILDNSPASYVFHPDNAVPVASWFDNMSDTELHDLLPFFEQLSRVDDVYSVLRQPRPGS
#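 Test system: SCP-1 phosphatase catalytic domain, residues 76-261 | Compound dosing: One concentration, 20 µM, with 1.0% DMSO | Schedule: 45 min room-temperature reaction, 5 min colour, 30 min stabiliser | Detection: Absorbance at 630 nm | Read-out basis: % inhibition of SCP-1 phosphate liberation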
# STEP block: STEP (human) phosphatase inhibition | P54829 | recombinant STEP, OMFP fluorogenic substrate, fluorescence | inhibition, % at 20 µM | actives 0.25% (n = 360,000) | AID 588621;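 active means inhibition at 20 µM, scaled per plate between control wells, above about 37%, limit read from the data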;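 further: 0% = DMSO with enzyme and substrate and 100% = substrate only without enzyme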
#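 System: isolated STEP enzyme; schedule: 20 min enzyme reaction at room temperature, protected from light; medium: Bis-Tris buffer pH 6.0, 2.5 mM DTT, 0.005% Tween 20; signal: fluorescence, 480/540 nm; dosing: single compound dose of 20 µM, 1% DMSO final; also added: OMFP substrate, 25 µM final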
# LMPTP inh: blocks human LMPTP phosphatase; P24666; actives 0.22% (n = 360,000); recombinant LMPTP-A, OMFP fluorogenic substrate, fluorescence intensity; inhibition, % at 20 µM; AID 651560;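 active means compounds that cut the enzyme signal by at least half of the control window in the single-dose screen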;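 further: plate controls were DMSO wells with enzyme plus substrate for no effect and substrate without enzyme for full effect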
#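 material = LMPTP-A | quantity = 0.625 nM enzyme | reagent = OMFP substrate, 400 µM final | buffer or medium = Bis-Tris pH 6.0, DTT, detergent | detection = endpoint fluorescence intensity from OMFP dephosphorylation | dosing = single 20 µM dose | read-out basis = % inhibition relative to no-enzyme and uninhibited control wells | control set = no-enzyme and uninhibited controls | timing = 50 min at room temperature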
# CSN deneddyl inh: CSN deneddylation inhibition; Q92905; Purified CSN, SCF-Nedd8-OG deneddylation, fluorescence polarization; inhibition, % at 12.5 µM; actives 0.38% (n = 360,000);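 active means pattern-corrected inhibition above about 35%, with an unprinted fluorescence ratio check between 0.5 and 1.5, limit read from the data, passing the limit was not always enough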;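 further: 0% = enzyme with substrate and 100% = substrate without enzyme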
# Target sequence (Q92905 whole entry, looked up, one chain of several): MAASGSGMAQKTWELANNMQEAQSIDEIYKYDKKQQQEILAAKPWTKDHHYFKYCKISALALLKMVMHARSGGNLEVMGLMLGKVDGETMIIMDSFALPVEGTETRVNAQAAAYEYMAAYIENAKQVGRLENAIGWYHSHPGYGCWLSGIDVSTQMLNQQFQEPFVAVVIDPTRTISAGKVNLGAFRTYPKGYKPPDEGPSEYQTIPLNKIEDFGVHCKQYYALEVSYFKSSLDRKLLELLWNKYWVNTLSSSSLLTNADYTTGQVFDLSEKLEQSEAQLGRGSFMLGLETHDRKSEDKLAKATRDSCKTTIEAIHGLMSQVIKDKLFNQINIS
#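 Assay system: purified human Csn5 enzyme expressed in HEK293T cells; Input: 0.24 nM Csn5 enzyme, final concentration; Reagent: 10 nM SCFSkp2-Nedd8OG; Compound dosing: 12.5 µM single point; Times: reaction 90 min, room temperature; Technique: fluorescence polarization readout.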
# DNMT1 inh: blocks human DNA methyltransferase DNMT1; AID 588458; inhibition (reported as % activation of signal), % at 10 µM; P26358; actives 0.83% (n = 360,000); DNMT1 molecular beacon, Hinp1I cleavage, fluorescence; in the data active means inhibition above about 50%
# SUMO1 PPI mod: SUMO1-SIM interaction modulation. P63165. SUMO1 binding to a labelled peptide, TR-FRET, 1 h. inhibition, % at 20 µM. actives 0.33% (n = 360,000); in the data active means inhibition above about 37%
# Target sequence (P63165 whole entry, looked up): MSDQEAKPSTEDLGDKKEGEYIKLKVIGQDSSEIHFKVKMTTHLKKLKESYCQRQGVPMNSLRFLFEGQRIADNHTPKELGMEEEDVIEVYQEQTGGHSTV
# Starred values were filed as active, the others as inactive; . = not tested or not shown.
SMILES,Scp-1 inhibitor,STEP block,LMPTP inh,CSN deneddyl inh,DNMT1 inh,SUMO1 PPI mod
N=c1c(C(=O)NCc2ccco2)cc2c(=O)n3ccccc3nc2n1Cc1ccc(Cl)cc1,16.3,4.7,51.8*,0.9,23.3,3.6
CCN(CC)c1ccc(C(=C2C=CC(=[N+](CC)CC)C=C2)c2ccc(N(CC)CC)cc2)cc1,-2.5,25.2,80.6*,-1.7,13.9,-58.3
COc1cc(NCc2ccccc2)c2ncn(C(C)C)c2c1,-2.7,-1.2,-0.5,0.9,-6.8,7.4
O=C(CN1C(=O)NC2(CCCc3ccccc32)C1=O)Nc1cccc(S(=O)(=O)N2CCCCC2)c1 (stereo not drawn),-7.8,-0.6,1.2,-1.8,40.1,0.0
O=C(N/N=C/C=C/c1ccco1)c1ccncc1,2.3,-0.5,-0.3,1.8,-2.5,-9.6
CNC(=S)N/N=C/c1ccc(-c2cccc(C(=O)O)c2)o1,-0.7,-0.6,-1.5,2.3,2.1,-12.2
COc1ccc2nc(C)cc(N/N=C/c3ccccc3)c2c1,0.4,2.2,6.7,10.2,67.1*,-47.7
O=C(O)CN1C(=O)/C(=C\c2cc(Br)ccc2OCc2ccc([N+](=O)[O-])cc2)SC1=S,49.7,24.3,25.6,28.4,55.7*,25.3
COc1ccc(-n2c(C)cc(/C=C3\C(=O)NN(c4ccccc4)C3=O)c2C)cc1,-6.3,-0.8,2.2,0.5,-13.4,-16.9
COc1ccc2nc(C)cc(SCC(=O)N/N=C/c3ccccc3)c2c1,-9.7,-3.6,1.1,9.4,0.9,1.0
CCCNC(=O)CN1CCN(c2cc3ccccc3c(Cl)n2)CC1,-5.3,-1.4,0.0,100.3*,-5.8,-11.9
O=C(N1CCCCC1)C1(c2ccccc2)CCOCC1,-6.9,-3.9,-2.7,-4.3,1.3,-1.8
O=C(Cc1cc(=O)oc2cc(O)ccc12)NC(Cc1ccc(Cl)cc1)C(=O)O (stereo not drawn),-9.0,-1.8,-1.4,-0.8,0.0,-1.8
COc1cccc(-c2nnc3n2N=C(c2cccc(Br)c2)CS3)c1,-4.6,-1.0,-2.9,7.8,28.6,49.4*
CCOc1ccc(C(=O)c2ccccc2C(=O)O)cc1OCC,-1.4,1.8,-1.7,56.8*,-4.8,10.0
CCOC(=O)CC1C(=O)NCCN1C(=O)COc1ccc(C(C)(C)C)cc1 (stereo not drawn),-4.7,-3.8,-1.1,2.3,1.9,5.2
CCC(CN(C)C)Oc1cc(NCc2ccccc2)c2ncn(C(C)C)c2c1 (stereo not drawn),1.6,-1.9,4.9,12.9,60.6*,4.5
CCOC(=O)c1nc2sc(C)c(C)c2c(=O)[nH]1,-17.1,1.2,-0.2,3.8,1.4,-3.3
COC(=O)N/N=C(\CCC(=O)O)c1cccs1,-0.7,0.0,2.8,89.7*,-11.0,12.7
CC(CC1C(C#N)=C(N)SC(N)=C1C#N)c1ccccc1 (stereo not drawn),-3.6,-0.6,0.0,57.9*,-9.9,-4.7
Cc1cc(C(=O)CCC(=O)N(C)CC(=O)Nc2c(Cl)cccc2Cl)c(C)s1,-6.1,6.6,0.3,90.4*,-9.4,1.4
NC(=O)c1cc(S(=O)(=O)NCc2ccc(F)cc2)cs1,-5.1,-1.5,-0.5,-3.1,-1.0,1.8
NC(=O)CC(NC(=O)Cc1ccc(Br)cc1)c1ccc(NC2CCN(Cc3ccccc3)CC2)c([N+](=O)[O-])c1 (stereo not drawn),2.7,-0.6,1.9,53.2*,-13.7,-35.9
O=S1(=O)C=CC(c2ccccc2)C1 (stereo not drawn),-7.2,-1.0,-1.2,3.7,-0.6,3.1
Cc1cc(C(=O)N2CCN(S(=O)(=O)c3ccccc3C#N)CC2)c(C)o1,-7.7,1.1,-1.4,-0.8,4.6,-1.5
SMILES,Scp-1 inhibitor,STEP block,LMPTP inh,CSN deneddyl inh,DNMT1 inh,SUMO1 PPI mod
CC[C@H]1OC(=O)[C@H](C)[C@@H](O[C@H]2C[C@@](C)(OC)[C@@H](O)[C@H](C)O2)[C@H](C)[C@@H](O[C@@H]2O[C@H](C)C[C@H](N(C)C)[C@H]2O)[C@](C)(O)C[C@@H](C)C(=O)[C@H](C)[C@@H](O)[C@]1(C)O,7.6,1.1,74.9*,4.5,76.8*,14.2
O=C(/C=C/c1ccccc1)c1cc(Br)ccc(=O)c1O,-6.4,10.7,18.5,34.2,60.8*,19.1
Cc1ccc(Sc2ccc(N)cn2)cc1,-3.6,1.3,-0.6,44.7*,1.6,3.8
CC(C)(C)NC(=O)NC(=O)COC(=O)c1cc[n+]([O-])cc1,-7.5,-0.4,0.0,-3.1,0.3,-0.7
CCC(C)NC(=O)c1cc2cc3ccc(OC)cc3nc2o1 (stereo not drawn),-15.4,-1.9,0.8,-1.5,1.9,-27.9
CN(C(=O)CSc1nc(-c2cccs2)nc2ccccc12)C1CCS(=O)(=O)C1 (stereo not drawn),-12.4,-1.6,-1.1,5.3,3.5,-25.1
O=C(N/N=C/c1cccnc1)c1cc2ccccc2o1,4.9,-0.8,-0.7,-4.5,0.3,-13.9
O=C(COc1c(Br)cc(Br)c2cccnc12)Nc1ccccc1F,-10.6,3.2,9.0,0.9,32.9,47.1*
COc1ccc(S(=O)(=O)O)cc1P(=O)(c1ccccc1)c1ccccc1,3.1,0.3,0.4,-1.7,3.8,37.0
C[C@H](CO)N1C[C@H](C)[C@@H](CN(C)C(=O)Nc2ccccc2)Oc2ccc(NC(=O)CCN3CCOCC3)cc2C1=O,20.6,-2.7,-2.2,2.7,-1.4,2.9
CC(C)(C)OC(=O)N1CCN(C(=O)c2ncn3c2c(=O)[nH]c2ccccc23)CC1,.,-2.1,1.0,-2.0,5.5,2.6
COc1ccc(C2=NOC(Cn3nc(-c4ccccc4)cc3C(=O)NCc3ccc(C)cc3)C2)cc1 (stereo not drawn),-12.4,2.2,6.5,35.2*,9.8,4.9
Cc1ccc(C)c(N(CC(=O)N/N=C/c2ccc(-c3ccc([N+](=O)[O-])cc3)o2)S(=O)(=O)c2ccccc2)c1,-4.0,3.8,2.7,43.7*,0.6,-10.9
Cc1cc(N2CCN(C(C(=O)NC3CCCC3)c3ccc(-c4ccccc4)cc3)CC2)c2ccccc2n1 (stereo not drawn),.,.,94.0*,-2.2,.,-1.9
COc1cccc(-c2sc3ccccc3c2-c2ccc(OCCN(C)C)cc2)c1,1.9,3.5,-1.9,-4.4,-16.8,-202.2
CCNc1ccc2noc3c2c1C(=O)c1ccccc1-3,11.8,-321.2,-14.6,-72.0,62.9*,-12.0
CCCCc1ccc(-c2csc(/C(C#N)=C/c3ccco3)n2)cc1,-10.3,4.3,2.0,23.8,7.2,-1.0
CC(c1ccccc1)C1C(C#N)=C(N)SC(N)=C1C#N (stereo not drawn),-10.4,0.5,-0.2,2.9,0.9,-2.6
